Source: PubChem (several laboratories)
thrombin 1536 – thrombin (human) inhibition | P00734 | AID 1046 | 220,000 tested, 0.26% active | inhibition, % at 5 µM | alpha-thrombin, Boc-VPR-AMC fluorogenic substrate cleavage;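 active = inhibition at or above 40%; inactive = inhibition below 40%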;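 also: 0% = enzyme with no compound and 100% = wells without enzyme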
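Material: human alpha-thrombin enzyme / Medium: pH 7.5 Tris (50 mM) with NaCl 150 mM, Tween 20 0.05% / Compound: single-point dosing at 5 µM, 0.2% DMSO / Incubation: enzyme reaction carried out at room temperature / Detection: AMC fluorescence, 355/460 nm / Read-out basis: percent inhibition scaled between no-compound controls and no-enzyme blanks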
KLK5 inh – blocks human kallikrein 5 protease activity. 210,000 tested, 0.59% active. AID 873. inhibition, % at 5 µM. recombinant hK5, fluorogenic AMC substrate cleavage. Q9Y337;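 active = inhibition of 40% or more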;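 also: 0% = enzyme controls without compound and 100% = no-enzyme blanks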
FXIIa inh 1536 – blocks human coagulation factor XIIa protease activity; P00748; purified FXIIa, Boc-QGR-AMC fluorogenic substrate, 2 h; inhibition, % at 5 µM; 220,000 tested, 0.3% active; AID 800; in the data active = inhibition above about 40%;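 also: 0% = enzyme with no compound and 100% = blank without enzyme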
Calb biofilm kill – mixtures killing C. albicans biofilm; AID 1242; inhibition, % at 7.6 µM; 120,000 tested, 0.02% active; C. albicans biofilm persisters + clotrimazole, fluorescence viability; primary screen in compound mixtures of four per well;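 also: compounds exposed to preformed 24 h biofilms for 48 h; 0% = untreated biofilm control and 100% = clotrimazole plus chlorhexidine kill blank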
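Assay system: C. albicans biofilms / Medium: RPMI/MOPS medium, pH 7.0 / Schedule: biofilm formation 24 h, compound exposure 48 h, 37 °C / Measured by: Alamar Blue fluorescence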
Lipid droplet – hepatic lipid droplet formation modulation | AML12 mouse hepatocytes, oleate lipid droplets, BODIPY imaging | inhibition, % at 6.5 µM | 240,000 tested, 0.4% active | AID 1656;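 active = lipid droplet intensity inhibited by at least 50%, with more than 500 cells counted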
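Assay system: AML12 mouse liver cells | Compound: 6.5 µM single-point dosing | Schedule: Overnight exposure | Technique: Fluorescence imaging, 20x objective, two fields per well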
FXIa inh – factor XIa (human) inhibition; AID 798; P03951; purified FXIa, Boc-Glu-Ala-Arg-AMC fluorogenic substrate; 220,000 tested, 0.14% active; inhibition, % at 5 µM;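 active = inhibition of at least 40%; inactive = inhibition below 40%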;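 also: fluorescence of freed AMC excited at 355 nm; 0% = enzyme without compound and 100% = no enzyme blank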
Target sequence (P03951 19-387 limits assumed): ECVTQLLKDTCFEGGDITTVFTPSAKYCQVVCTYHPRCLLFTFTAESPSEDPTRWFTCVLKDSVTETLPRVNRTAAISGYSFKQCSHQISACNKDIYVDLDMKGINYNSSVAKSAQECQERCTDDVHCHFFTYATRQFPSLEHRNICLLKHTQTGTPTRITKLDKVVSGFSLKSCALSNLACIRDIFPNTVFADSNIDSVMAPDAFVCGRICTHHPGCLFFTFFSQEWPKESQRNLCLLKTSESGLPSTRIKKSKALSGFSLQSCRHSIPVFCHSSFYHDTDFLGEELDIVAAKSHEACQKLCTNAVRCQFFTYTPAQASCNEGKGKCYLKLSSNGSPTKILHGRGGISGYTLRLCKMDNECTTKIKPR
Target sequence (P03951 388-625 limits assumed): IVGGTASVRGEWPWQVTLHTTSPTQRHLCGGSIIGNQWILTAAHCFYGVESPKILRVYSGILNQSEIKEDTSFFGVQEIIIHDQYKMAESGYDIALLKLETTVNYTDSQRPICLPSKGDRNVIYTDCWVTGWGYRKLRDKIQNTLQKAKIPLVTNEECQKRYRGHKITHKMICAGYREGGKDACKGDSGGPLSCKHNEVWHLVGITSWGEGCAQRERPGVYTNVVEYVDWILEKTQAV
Lipid drop inh – confirmation of inhibitors of hepatic lipid droplet formation; shares compounds with Lipid droplet; AML12 mouse hepatocytes, BODIPY lipid droplet imaging; droplets induced with 100 µM oleic acid; inhibition, % at 5.2 µM; 870 tested, 65% active; AID 463183;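 active = inhibition of lipid droplet metric at least 50%, with more than 300 cells in each of four replicates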;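 also: plate controls were DMSO with oleic acid for no effect and 5 µM Triacsin-C for full effect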
AML12 tox img – counter-screen for cytotoxicity in AML12 mouse hepatocytes; 870 tested, 3% active; AID 463200; z-score at 5 µM; shares compounds with Lipid droplet; DAPI nuclear morphology cytotoxicity imaging; stronger effect = higher value; cells fed 100 µM oleate overnight; in the data active = z-score above about 6.3;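 also: compound exposure lasted overnight at 37 °C before fixation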
AML12 tox ATP – confirmation of cytotoxicity in AML12 mouse hepatocytes; 530 tested, under 10 active; AML12 mouse hepatocyte viability, ATP luminescence; cells loaded with 100 µM oleic acid; shares compounds with Lipid droplet; AID 463219; cytotoxicity, % at 50 µM;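 active = cytotoxicity above 50% in each of four replicates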;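 also: compound exposure lasted overnight at 37 °C before the ATP read; 0% = DMSO-treated cells and 100% = wells with no cells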
The depositor's hits bear a star; x = no result shown. Most compounds without a hit are left out; they make up all but 1.1% or so of the library.

SMILES	thrombin 1536	KLK5 inh	FXIIa inh 1536	Calb biofilm kill	Lipid droplet	FXIa inh	Lipid drop inh	AML12 tox img	others
O=C(O)CC1(CC(=O)NCc2ccc(C(F)(F)F)cc2)CCCCC1	-4	-1	9	22	15	2	x	x
CN(C)CCN1C(=O)C2C(C(=O)Nc3cc(Cl)cc(Cl)c3)C3C=CC2(O3)C1C(=O)NC1CCCCC1 (stereo not drawn)	x	x	x	x	-2	x	x	x
Cc1cc(C)cc(NC(=O)CSc2nc3ccccc3nc2N2CCCC2)c1	x	x	x	x	70*	x	107*	-0.28	AML12 tox ATP=17
N=c1scc(-c2ccccc2)n1/N=C/c1ccco1	-14	-6	5	15	54*	3	26	-0.56
CC(Sc1nnc(-c2ccccc2)c(-c2ccccc2)n1)C(=O)N1CCc2ccccc21 (stereo not drawn)	9	-1	9	-3	57*	4	82*	-0.34	AML12 tox ATP=8
COc1cc2ncnc(NCc3ccc(Cl)cc3)c2cc1OC	2	-30	3	17	51*	-5	70*	13*
COc1ccc(C(C(=O)NC(C)(C)C)N(Cc2ccccc2)C(=O)CCC(=O)Nc2cc(C)on2)cc1 (stereo not drawn)	-1	-9	0	14	66*	-4	70*	-0.48	AML12 tox ATP=7
COc1cc(NC(=O)Cc2ccccc2)ccc1NC(=O)c1ccccc1	x	x	x	x	4	x	x	x
COc1cc(C(=O)NC(=S)N(C)Cc2ccccc2)cc(OC)c1OC	19	36	26	7	1	101*	x	x
Nc1ccc(Nc2nc3ccccc3[nH]2)cc1	x	x	x	x	-2	x	x	x
O=C(Nc1nnc(-c2cccs2)s1)C1CC1	-12	6	9	11	10	-4	x	x
CCCC1O[C@@H]2C[C@H]3[C@@H]4CCC5=CC(=O)C=C[C@]5(C)[C@H]4[C@@H](O)C[C@]3(C)[C@]2(C(=O)CO)O1 (stereo partly drawn)	-1	-11	2	19	118*	-3	113*	2.3	AML12 tox ATP=22
CC(C)(C)OC(=O)N[C@@H](Cc1ccccc1)c1nnc(S(=O)(=O)Cc2ccccc2)o1	14	-6	26	x	x	20	x	x
CCOC(=O)CSc1c(-c2cccs2)[nH]c2ccccc12	1	-9	12	9	83*	-362	95*	-0.71	AML12 tox ATP=4
COc1ccc(NC(=O)c2sccc2C)cn1	0	-18	-1	21	60*	-2	1	-0.17
CCOC(=O)[C@@H]1[C@H]2COc3ccccc3[C@@H]2N2C(=O)N(c3cccc(Cl)c3)C(=O)[C@]12C	x	x	x	x	-3	x	x	x
COc1ccc(C(=O)c2oc3ccccc3c2N)cc1	0	7	9	x	12	8	x	x
O=C1CC(/C=C/c2ccccc2)(C(=O)NC2CCCC2)N1c1ccc(S(=O)(=O)N2CCCC2)cc1 (stereo not drawn)	0	-6	16	15	90*	6	84*	-0.81
NC1=NC(=O)/C(=C\c2cccnc2)S1	-16	-4	4	7	1	-3	x	x
C#CCOCCOCCOCCNc1nc(N2CCOCC2)nc(N2CCN(C(=O)[C@H]([C@@H](C)CC)n3cc([C@@H](N)Cc4ccc(O)cc4)nn3)CC2)n1	0	1	6	19	55*	0	13	-0.7
COc1ccc(/C=C/C(=O)N2CCN(S(=O)(=O)/C=C/c3ccccc3)CC2)cc1OC	-7	-37	2	24	12	3	x	x
CCOc1ccc(CCNC(=O)CS(=O)Cc2nc(-c3ccc(OC)cc3)oc2C)cc1OCC (stereo not drawn)	x	x	x	x	76*	x	81*	-0.47	AML12 tox ATP=11
CCOc1cc(/C=C(/C#N)C(=O)Nc2ccc(O)cc2)cc(Br)c1O	1	-7	13	x	-150	4	x	x
CCOC(=O)n1cc(-c2cnc(CNC(=O)C(C)(c3ccccc3)c3ccccc3)o2)c2ccccc21	2	-4	12	16	59*	6	90*	0.61
CN(C)C(=O)c1ccc(-n2cnc3ccccc3c2=O)cc1	-1	-1	9	5	5	-1	x	x
SMILES	thrombin 1536	KLK5 inh	FXIIa inh 1536	Calb biofilm kill	Lipid droplet	FXIa inh	Lipid drop inh	AML12 tox img	others
COc1ccccc1-n1cnc2cc(NCc3cccs3)ccc21	3	5	14	x	-150	4	x	x
Cc1cc(C)c(C)c(S(=O)(=O)NCc2ccc(C(=O)N3CCN(C)CC3)cc2)c1C	x	x	x	x	-71	x	x	x
Cn1c(CNC(=O)CNC(=O)Cc2ccc(Cl)cc2)cc(=O)n(C)c1=O	x	x	x	x	1	x	x	x
Cc1cccc(NS(=O)(=O)c2c(C)[nH]c(C)c2C(=O)N2CCCC2)c1	x	x	x	x	-18	x	x	x
COc1ccccc1C(=O)C1CCCN(C(=O)c2cccc(-n3cccn3)c2)C1 (stereo not drawn)	-6	7	10	22	-7	3	x	x
Cc1cc(C)c(S(=O)(=O)N2CCOC2CNC(=O)C(=O)NCCc2c[nH]c3ccccc23)c(C)c1 (stereo not drawn)	2	-13	8	7	76*	4	77*	-1	AML12 tox ATP=10
Cn1cc(S(=O)(=O)Nc2cccc3ccccc23)c(=O)n(C)c1=O	x	x	x	x	1	x	x	x
Cc1ccc(N2C(=O)c3ccccc3NC2(C(=O)O)c2ccccc2)cc1Cl (stereo not drawn)	x	x	x	x	50*	x	60	1.4	AML12 tox ATP=31
Cc1nnc(NC(=O)c2ccccc2F)s1	-5	-12	11	x	-5	7	x	x
CCN(Cc1ccccc1)C(=O)C1CCN(C(=O)Nc2ccccc2)CC1	x	x	x	x	77*	x	104*	-1.7	AML12 tox ATP=8
Cc1c(S(=O)(=O)c2ccccn2)c(N)n(Cc2ccccc2)c1C	-5	1	7	10	61*	1	8	-0.61
C(=N/n1c2ccccc2c2ccccc21)/c1ccco1	11	-4	12	x	-1	0	x	x
CC(=O)c1cccc(NC(=O)c2ccc(NC(=O)CC3SC(N4CCCCC4)=NC3=O)cc2)c1 (stereo not drawn)	x	x	x	x	-16	x	x	x
O=C(COc1ccc(Cl)cc1)Nc1ccc2c(c1)C(=O)NC2=O	x	x	x	x	60*	x	5	0.079
CN(C)c1nc(N/N=C/c2c[nH]c3ccccc23)nc(N2CCOCC2)n1	-1	24	10	7	131*	0	86*	22*
O=C(NCc1cccc(CNC(=O)C(=O)NCc2ccco2)c1)C(=O)NCc1ccco1	-7	-1	5	-4	19	2	x	x
CCN(CCn1cccn1)C(=O)c1cc(COc2ccc(F)cc2Cl)on1	-12	-9	1	8	55*	0	-25	-0.41
